Assays:
[1] = test system: Rattus norvegicus; experiment: Ratio of distribution of radioactivity in rat brain hypothalamus and cerebellum 120 min after intravenous administration of iodine labeled compound; assay type: ADME, organism-based; details: in vivo, 2 h
Outline: (§1)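 Male Sprague–Dawley rats (225–300 g) under ketamine anaesthesia were given [123I]ZIENT (10 μCi) in 0.2 mL 10% EtOH/0.9% NaCl into the tail vein, with a saline flush. Hypothalamus, prefrontal cortex, striatum, pons and cerebellum were dissected and gamma-counted. % injected dose/g came from decay-corrected counts against the diluted injected dose, and region/cerebellum ratios were taken from these. Mean ± SE, n=4–5.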

[2] = molecular target: Sodium-dependent noradrenaline transporter (Homo sapiens, UniProt P23975); experiment: In vitro competitive binding versus [3H]- […] in murine kidney cells transfected with cDNA for human norepinephrine transporter (NET); assay type: cell-based
[3] = test system: Rattus norvegicus; experiment: Distribution of radioactivity in rat brain region prefrontal cortex 60 min after intravenous administration of iodine labeled compound in presence of fluvoxamine blocker in study 1; assay type: ADME, organism-based; details: in vivo, 1 h
Outline: (§2)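 Male Sprague–Dawley rats (250–300 g), ketamine-anesthetized. Blocker (2 mg/kg) or none was given iv 15 min before tail-vein radioligand (10 µCi in 0.2 mL 10% EtOH/saline). Rats were killed at 60 min with im pentobarbital. Brain regions were dissected, weighed and gamma-counted. % dose/g was taken from decay-corrected, background-subtracted counts versus the injected dose.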

[4] = test system: Rattus norvegicus; experiment: Distribution of radioactivity in rat heart 30 min after intravenous administration of iodine labeled compound; assay type: ADME, organism-based; details: in vivo, 0.5 h
Outline: (§3)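 Tail-vein injection of [123I]ZIENT (10 μCi in 0.2 mL 10% EtOH/0.9% NaCl, then 0.4 mL saline flush) into ketamine-anaesthetised male Sprague–Dawley rats (225–300 g). Animals were killed by cardiac excision at set times. Organs were excised, rinsed, blotted, weighed and gamma-counted. % dose/g was calculated against diluted aliquots of injectate. Mean ± SE, n=4–5.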

[5] = molecular target: Sodium-dependent serotonin transporter (Homo sapiens, UniProt P31645); experiment: In vitro competitive binding versus [3H]citalopram in murine kidney cells transfected with cDNA for human serotonin transporter (SERT); assay type: cell-based
[6] = test system: Rattus norvegicus; experiment: Distribution of radioactivity in rat blood 120 min after intravenous administration of iodine labeled compound; assay type: ADME, organism-based; details: in vivo, 2 h
Outline: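 Male Sprague–Dawley rats (225–300 g) under ketamine received 10 µCi radioligand in 0.2 mL 10% EtOH/0.9% NaCl via tail vein, then a saline flush. Killed by cardiac excision at set times. Organs were excised, weighed and gamma-counted. % dose/g was taken against diluted injectate. Mean ± SE and range, n=4 (5 min) or 5 (30–120 min).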

[7] = test system: Rattus norvegicus; experiment: Distribution of radioactivity in rat heart 60 min after intravenous administration of iodine labeled compound; assay type: ADME, organism-based; details: in vivo, 1 h; outline: as §3
[8] = test system: Rattus norvegicus; experiment: Ratio of distribution of radioactivity in rat brain region pons and cerebellum 60 min after intravenous administration of iodine labeled compound in absence of blocker in study 1; assay type: ADME, organism-based; details: in vivo, 1 h
[9] = test system: Rattus norvegicus; experiment: Distribution of radioactivity in rat brain region striatum 60 min after intravenous administration of iodine labeled compound in presence of RTI-113 blocker in study 1; assay type: ADME, organism-based; details: in vivo, 1 h
Outline: (§4)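 Male Sprague–Dawley rats (250–300 g), ketamine-anaesthetised, received [123I]ZIENT (10 μCi) in 0.2 mL 10% ethanol/0.9% NaCl via the tail vein. […] Rats were killed at 60 min with pentobarbital, brain regions dissected and gamma-counted. Values are % dose/g from decay-corrected, background-subtracted counts against the diluted injected dose.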

[10] = test system: Rattus norvegicus; experiment: Distribution of radioactivity in rat muscle tissue 30 min after intravenous administration of iodine labeled compound; assay type: ADME, organism-based; details: in vivo, 0.5 h; outline: as §3
[11] = test system: Rattus norvegicus; experiment: Distribution of radioactivity in rat brain region frontal cortex 60 min after intravenous administration of iodine labeled compound in presence of reboxetine blocker in study 2; assay type: ADME, organism-based; details: in vivo, 1 h; outline: as §2
[12] = test system: Rattus norvegicus; experiment: Distribution of radioactivity in rat brain prefrontal cortex 5 min after intravenous administration of iodine labeled compound; assay type: ADME, organism-based; details: in vivo
Outline: (§5)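 Male Sprague–Dawley rats (225–300 g) under ketamine received 10 µCi radioligand iv (tail vein) in 10% EtOH/saline. Hypothalamus, prefrontal cortex, striatum, pons and cerebellum were dissected, weighed and gamma-counted. % injected dose/g was taken from decay-corrected counts versus diluted dose. Mean ± SE and range, n=5 (5, 30 min) or 4 (60, 120 min).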

[13] = test system: Rattus norvegicus; experiment: Distribution of radioactivity in rat brain pons 120 min after intravenous administration of iodine labeled compound; assay type: ADME, organism-based; details: in vivo, 2 h; outline: as §5
[14] = test system: Rattus norvegicus; experiment: Ratio of distribution of radioactivity in rat brain region prefrontal cortex and cerebellum 60 min after intravenous administration of iodine labeled compound in absence of blocker in study 1; assay type: ADME, organism-based; details: in vivo, 1 h
[15] = test system: Rattus norvegicus; experiment: Distribution of radioactivity in rat brain region pons 60 min after intravenous administration of iodine labeled compound in absence of blocker in study 1; assay type: ADME, organism-based; details: in vivo, 1 h; outline: as §2
[16] = test system: Rattus norvegicus; experiment: Ratio of distribution of radioactivity in rat brain region striatum and cerebellum 60 min after intravenous administration of iodine labeled compound in absence of blocker in study 1; assay type: ADME, organism-based; details: in vivo, 1 h
[17] = test system: Rattus norvegicus; experiment: Distribution of radioactivity in rat thyroid 120 min after intravenous administration of iodine labeled compound; assay type: ADME, organism-based, Thyroid gland; details: in vivo, 2 h; outline: as §3
[18] = test system: Rattus norvegicus; experiment: Distribution of radioactivity in rat brain region hypothalamus 60 min after intravenous administration of iodine labeled compound in presence of reboxetine blocker in study 2; assay type: ADME, organism-based; details: in vivo, 1 h; outline: as §2
[19] = test system: Rattus norvegicus; experiment: Distribution of radioactivity in rat brain pons 5 min after intravenous administration of iodine labeled compound; assay type: ADME, organism-based; details: in vivo; outline: as §5
[20] = test system: Rattus norvegicus; experiment: Distribution of radioactivity in rat kidney 5 min after intravenous administration of iodine labeled compound; assay type: ADME, organism-based; details: in vivo; outline: as §3
[21] = test system: Rattus norvegicus; experiment: Distribution of radioactivity in rat brain prefrontal cortex 60 min after intravenous administration of iodine labeled compound; assay type: ADME, organism-based; details: in vivo, 1 h; outline: as §5
[22] = test system: Rattus norvegicus; experiment: Distribution of radioactivity in rat thyroid 30 min after intravenous administration of iodine labeled compound; assay type: ADME, organism-based, Thyroid gland; details: in vivo, 0.5 h; outline: as §3
[23] = test system: Rattus norvegicus; experiment: Ratio of distribution of radioactivity in rat brain region striatum and cerebellum 60 min after intravenous administration of iodine labeled compound in presence of fluvoxamine blocker in study 1; assay type: ADME, organism-based; details: in vivo, 1 h
[24] = test system: Rattus norvegicus; experiment: Distribution of radioactivity in rat brain pons 30 min after intravenous administration of iodine labeled compound; assay type: ADME, organism-based; details: in vivo, 0.5 h; outline: as §5
[25] = test system: Rattus norvegicus; experiment: Ratio of distribution of radioactivity in rat brain striatum and cerebellum 60 min after intravenous administration of iodine labeled compound; assay type: ADME, organism-based; details: in vivo, 1 h
Outline: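 Male Sprague–Dawley rats (225–300 g), ketamine anesthesia, injected via tail vein with [123I]ZIENT (10 μCi in 0.2 mL 10% EtOH/0.9% NaCl, 0.4 mL saline flush). Killed at 5, 30, 60 or 120 min. Striatum and cerebellum dissected, weighed, γ-counted. Decay-corrected %injected dose/g taken against diluted injectate. Ratio is striatum over cerebellum. Four or five rats per time point, mean ± standard error.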

[26] = test system: Rattus norvegicus; experiment: Distribution of radioactivity in rat brain region striatum 60 min after intravenous administration of iodine labeled compound in presence of fluvoxamine blocker in study 1; assay type: ADME, organism-based; details: in vivo, 1 h; outline: as §4
[27] = test system: Rattus norvegicus; experiment: Distribution of radioactivity in rat brain region prefrontal cortex 60 min after intravenous administration of iodine labeled compound in absence of blocker in study 2; assay type: ADME, organism-based; details: in vivo, 1 h; outline: as §2
[28] = test system: Rattus norvegicus; experiment: Distribution of radioactivity in rat brain region striatum 60 min after intravenous administration of iodine labeled compound in presence of reboxetine blocker in study 2; assay type: ADME, organism-based; details: in vivo, 1 h; outline: as §4
[29] = test system: Rattus norvegicus; experiment: Distribution of radioactivity in rat brain striatum 120 min after intravenous administration of iodine labeled compound; assay type: ADME, organism-based; details: in vivo, 2 h; outline: as §1
[30] = test system: Rattus norvegicus; experiment: Ratio of distribution of radioactivity in rat brain region pons and cerebellum 60 min after intravenous administration of iodine labeled compound in presence of RTI-113 blocker in study 1; assay type: ADME, organism-based; details: in vivo, 1 h
[31] = test system: Rattus norvegicus; experiment: Ratio of distribution of radioactivity in rat brain hypothalamus and cerebellum 60 min after intravenous administration of iodine labeled compound; assay type: ADME, organism-based; details: in vivo, 1 h; outline: as §1

Chain of Sodium-dependent serotonin transporter (P31645 whole entry): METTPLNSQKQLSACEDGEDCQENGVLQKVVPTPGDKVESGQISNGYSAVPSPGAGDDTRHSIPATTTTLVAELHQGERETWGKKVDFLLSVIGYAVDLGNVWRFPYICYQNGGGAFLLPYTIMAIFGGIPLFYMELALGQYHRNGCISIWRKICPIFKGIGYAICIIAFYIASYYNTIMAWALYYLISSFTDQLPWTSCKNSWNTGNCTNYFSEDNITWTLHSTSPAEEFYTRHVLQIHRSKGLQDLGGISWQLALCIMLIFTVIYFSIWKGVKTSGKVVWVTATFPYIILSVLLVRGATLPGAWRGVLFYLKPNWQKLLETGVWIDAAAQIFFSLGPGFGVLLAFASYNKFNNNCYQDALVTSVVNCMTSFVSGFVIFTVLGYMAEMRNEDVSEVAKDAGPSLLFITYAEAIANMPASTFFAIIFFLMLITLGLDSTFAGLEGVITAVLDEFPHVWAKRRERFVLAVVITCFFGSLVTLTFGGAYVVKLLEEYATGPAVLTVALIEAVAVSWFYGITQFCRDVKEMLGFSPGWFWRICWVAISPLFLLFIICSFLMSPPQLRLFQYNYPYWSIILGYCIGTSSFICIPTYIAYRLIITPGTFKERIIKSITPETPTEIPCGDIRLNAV
Chain of Sodium-dependent noradrenaline transporter (P23975 whole entry): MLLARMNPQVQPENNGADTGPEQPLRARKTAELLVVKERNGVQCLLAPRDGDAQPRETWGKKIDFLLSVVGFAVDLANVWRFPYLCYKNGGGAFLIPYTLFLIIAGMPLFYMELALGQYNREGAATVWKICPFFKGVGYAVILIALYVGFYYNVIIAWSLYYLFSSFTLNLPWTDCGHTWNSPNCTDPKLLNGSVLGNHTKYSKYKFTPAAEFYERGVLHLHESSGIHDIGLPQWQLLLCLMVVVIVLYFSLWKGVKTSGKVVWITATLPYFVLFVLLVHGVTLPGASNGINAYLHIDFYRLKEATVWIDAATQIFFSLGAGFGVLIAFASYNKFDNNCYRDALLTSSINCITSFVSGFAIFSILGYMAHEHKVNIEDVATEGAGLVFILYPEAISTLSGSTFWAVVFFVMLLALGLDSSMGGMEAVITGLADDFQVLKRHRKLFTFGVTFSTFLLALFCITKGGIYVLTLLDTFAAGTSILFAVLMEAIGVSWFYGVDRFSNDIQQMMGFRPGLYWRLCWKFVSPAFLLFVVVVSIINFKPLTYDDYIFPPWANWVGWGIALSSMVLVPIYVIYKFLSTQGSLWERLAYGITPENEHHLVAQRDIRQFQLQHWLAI

COC(=O)[C@@H]1C2CCC(C[C@@H]1c1ccc(/C=C\I)cc1)N2 (stereo partly specified)
Distribution (dose/g) [1]: 4.92% | Ki [2]: 24 nM | Distribution (dose/g) [3]: 0.28% | Distribution (dose/g) [4]: 0.36% | Ki [5]: 0.05 nM | Distribution (dose/g) [6]: 0.31% | Distribution (dose/g) [7]: 0.29% | Distribution (dose/g) [8]: 2.58% | Distribution (dose/g) [9]: 0.64% | Distribution (dose/g) [10]: 0.23% | Distribution (dose/g) [11]: 0.63% | Distribution (dose/g) [12]: 0.77% | Distribution (dose/g) [13]: 0.4% | Distribution (dose/g) [14]: 3.88% | Distribution (dose/g) [15]: 0.62% | Distribution (dose/g) [16]: 3.17% | Distribution (dose/g) [17]: 1.87% | Distribution (dose/g) [18]: 0.65% | Distribution (dose/g) [19]: 0.59% | Distribution (dose/g) [20]: 1.13% | Distribution (dose/g) [21]: 0.82% | Distribution (dose/g) [22]: 0.49% | Distribution (dose/g) [23]: 1.76% | Distribution (dose/g) [24]: 0.6% | Distribution (dose/g) [25]: 2.72% | Distribution (dose/g) [26]: 0.3% | Distribution (dose/g) [27]: 0.74% | Distribution (dose/g) [28]: 0.66% | Distribution (dose/g) [29]: 0.49% | Distribution (dose/g) [30]: 2.24% | Distribution (dose/g) [31]: 3.08%

— ChEMBL document CHEMBL1136726, “Synthesis and characterization of iodine-123 labeled 2beta-carbomethoxy-3beta-(4'-((Z)-2-iodoethenyl)phenyl)nortropane. A ligand for in vivo imaging of serotonin transporters by single-photon-emission tomography” (J Med Chem, 2003)
